From ChEMBL document CHEMBL4382255, “Design, synthesis and activity of Mnk1 and Mnk2 selective inhibitors containing thieno[2,3-d]pyrimidine scaffold” (Eur J Med Chem, 2019)
Calls of active or inactive are those of the source. Unless noted, the calls are words filed in the database; no cut-off is given here.

Assays:
[1] = target: MAP kinase-interacting serine/threonine-protein kinase 1 (Mus musculus) (UniProt O08605); assay: Inhibition of MNK1 in C57BL/6J mouse embryonic fibroblasts assessed as decrease in eIF4E phosphorylation at 5 uM after 2 hrs by Western blot analysis
Procedure, shortened: (§1)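 MEFs from E13.5 C57BL/6J embryos, wild-type, MNK1-KO or MNK2-KO (DMEM, 10% FBS), treated 2 h with inhibitor at indicated concentrations, including a lower-concentration series in MNK1-KO cells; CGP57380 at 50 μM as reference. Lysates analysed by SDS-PAGE/western blot for P-eIF4E; quantified from three independent experiments, SEM.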

[2] = tested on: MDA-MB-231; assay: Cell cycle arrest in human MDA-MB-231 cells assessed as accumulation of cells at sub-G0 phase at 0.3 to 6 uM after 2 hrs by propidium iodide staining-based flow cytometric analysis; format: ADME; conditions: mda-mb-231, 2 h
Procedure, shortened: (§2)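 MDA-MB-231 cells seeded at 5 x 10^5 cells/well, allowed 24 h to attach, then treated with inhibitor or vehicle. Harvested at ~70% confluence, fixed in methanol ≥2 h, stained with 1 µg/ml propidium iodide; ~20,000 cells analysed by flow cytometry for cell-cycle phase proportions including sub-G0. Mean ± SEM, n=5.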

[3] = target: MAP kinase-interacting serine/threonine-protein kinase 2 (Mus musculus) (UniProt Q8CDB0); assay: Inhibition of MNK2 in C57BL/6J mouse embryonic fibroblasts assessed as decrease in eIF4E phosphorylation at 5 uM after 2 hrs by Western blot analysis; procedure, shortened: as §1
[4] = target: T1, MAP kinase-interacting serine/threonine-protein kinase 1/2 (Homo sapiens) (UniProt Q9HBH9+Q9BUB5); assay: Inhibition of MNK in human MDA-MB-231 cells assessed as decrease in eIF4E phosphorylation at 1 uM after 2 hrs by Western blot analysis; format: cell-based
Procedure, shortened: (§3)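 MDA-MB-231 cells treated with inhibitor at indicated concentrations for 2 h, or at 3 μM for times up to 72 h (DMSO vehicle <0.05%). Cells lysed in RIPA buffer; supernatants analysed by SDS-PAGE and western blot for P-eIF4E and total eIF4E. CGP57380 at 30 μM as reference.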

[5] = species on record: Mus musculus; assay: Inhibition of mTORC1 in mouse 3T3L1 cells assessed as reduction in 4EBP1 at Ser65 residue phosphorylation at 0.1 to 5 uM after 2 hrs by Western blot analysis; format: cell-based
Procedure, shortened: (§4)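 3T3-L1 cells treated 2 h with inhibitor at indicated concentrations (DMSO <0.05% v/v). RIPA lysates, equal protein by Bradford, SDS-PAGE and western blot with phospho-specific antibodies (ERK, RSK, PKB Ser473, 4E-BP1, rpS6); fluorescent secondary imaging. Quantified from three independent experiments, SEM error bars.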

[6] = target: MAP kinase-interacting serine/threonine-protein kinase 1 (Mus musculus) (UniProt O08605); assay: Inhibition of MNK1 in C57BL/6J mouse embryonic fibroblasts assessed as decrease in eIF4E phosphorylation at 0.1 to 0.3 uM after 2 hrs by Western blot analysis relative to control; procedure, shortened: as §1
[7] = tested on: MDA-MB-231; assay: Cell cycle arrest in human MDA-MB-231 cells at 0.3 to 6 uM after 2 hrs by propidium iodide staining-based flow cytometric analysis; format: ADME; conditions: mda-mb-231, 2 h; procedure, shortened: as §2
[8] = target: MAP kinase-interacting serine/threonine-protein kinase 2 (Mus musculus) (UniProt Q8CDB0); assay: Inhibition of MNK2 in MNK1-knockout C57BL/6J mouse embryonic fibroblasts assessed as decrease in eIF4E phosphorylation at 0.5 uM after 2 hrs by Western blot analysis; procedure, shortened: as §1
[9] = species on record: Mus musculus; assay: Inhibition of mTORC1 in mouse 3T3L1 cells assessed as reduction in rpS6 phosphorylation at Ser240/244 residues at 0.1 to 5 uM after 2 hrs by Western blot analysis; format: cell-based; procedure, shortened: as §4
[10] = species on record: Mus musculus; assay: Inhibition of mTORC2 in mouse 3T3L1 cells assessed as reduction in PKB phosphorylation at Ser473 residue at 0.1 to 5 uM after 2 hrs by Western blot analysis; format: cell-based; procedure, shortened: as §4
[11] = species on record: Mus musculus; assay: Inhibition of MNK in mouse 3T3L1 cells assessed as reduction of eIF4E phosphorylation at 3 uM after 2 hrs by Western blot analysis; format: cell-based
Procedure, shortened: (§5)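 Mouse 3T3-L1 pre-adipocytes (DMEM high glucose, 10% heat-inactivated FBS, 37 °C, 5% CO₂) treated 2 h with compounds at 3 μM or lower concentrations down to 0.1 μM final; DMSO vehicle 0.03-0.05% final. RIPA lysates cleared, equal protein resolved by SDS-PAGE, immunoblotted for P-eIF4E and total eIF4E, fluorescent secondary detection.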

[12] = target: T1, MAP kinase-interacting serine/threonine-protein kinase 1/2 (Homo sapiens); assay: Inhibition of MNK in human MDA-MB-231 cells assessed as decrease in eIF4E phosphorylation at 3 uM up to 72 hrs by Western blot analysis; format: cell-based; procedure, shortened: as §3
[13] = Inhibition in C57BL/6J mouse embryonic fibroblasts assessed as decrease in eIF4E phosphorylation at 0.1 to 0.3 uM after 2 hrs by Western blot analysis relative to control
[14] = tested on: MDA-MB-231; assay: Antimigratory activity against human MDA-MB-231 cells after 24 hrs by DAPI staining-based Transwell assay; format: functional, cell-based
Procedure, shortened: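 MDA-MB-231 cells pre-treated with inhibitor 60 min, then 3 x 10⁵ cells seeded into 8 μm-pore Transwell inserts pre-coated with 10 μg/ml collagen (collagen as attractant). After 24 h, migrated cells in bottom well stained with DAPI, imaged at ×10 and counted. Triplicate assays, mean ± SEM.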

[15] = tested on: 3T3-L1; assay: Effect on total eIF4E protein level in mouse 3T3L1 cells at 3 uM after 2 hrs by Western blot analysis; format: ADME, cell-based; conditions: 3t3-l1, 2 h; procedure, shortened: as §5
[16] = target: MAP kinase-interacting serine/threonine-protein kinase 1 (Homo sapiens) (UniProt Q9BUB5); assay: Inhibition of GST-fused MNK1a (unknown origin) expressed in HEK293 cells using eIF4E as substrate after 30 mins by Western blot analysis; format: cell-based
Procedure, shortened: (§6)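 GST-MNK1a or GST-MNK2a expressed in transfected HEK293 cells, purified by glutathione pull-down. Incubated in 25 mM Tris-HCl pH 7.5, 50 mM KCl, 2 mM MgCl₂ with 20 µM ATP and 65 ng E. coli-expressed eIF4E, 30 °C, 30 min, ± inhibitor. Stopped with sample buffer; immunoblotted for P-eIF4E Ser209, eIF4E and GST. Conditions pre-set within linear range.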

[17] = target: MAP kinase-interacting serine/threonine-protein kinase 2 (Mus musculus) (UniProt Q8CDB0); assay: Inhibition of MNK2 in MNK1-knockout C57BL/6J mouse embryonic fibroblasts assessed as decrease in eIF4E phosphorylation at 0.003 to 0.03 uM after 2 hrs by Western blot analysis; procedure, shortened: as §1
[18] = species on record: Mus musculus; assay: Stimulation of ERK signalling in mouse 3T3L1 cells assessed as increase in RSK phosphorylation at […] residue at 0.1 to 5 uM after 2 hrs by Western blot analysis; format: cell-based; procedure, shortened: as §4
[19] = target: Mitogen-activated protein kinase 1 and 3 (ERK2 and ERK1) (Mus musculus) (UniProt P63085+Q63844); assay: Stimulation of ERK1/2 phosphorylation at Thr202/Tyr204 residues in mouse 3T3L1 cells at 0.1 to 5 uM after 2 hrs by Western blot analysis; format: cell-based; procedure, shortened: as §4
[20] = species on record: Mus musculus; assay: Inhibition of MNK in mouse 3T3L1 cells assessed as reduction of eIF4E phosphorylation at 0.1 uM after 2 hrs by Western blot analysis; format: cell-based; procedure, shortened: as §5
[21] = target: MAP kinase-interacting serine/threonine-protein kinase 1 (Mus musculus) (UniProt O08605); assay: Inhibition of MNK1 in MNK2-knockout C57BL/6J mouse embryonic fibroblasts assessed as decrease in eIF4E phosphorylation at 0.3 to 5 uM after 2 hrs by Western blot analysis; procedure, shortened: as §1
[22] = target: MAP kinase-interacting serine/threonine-protein kinase 2 (Homo sapiens) (UniProt Q9HBH9); assay: Inhibition of GST-fused MNK2a (unknown origin) expressed in HEK293 cells using eIF4E as substrate after 30 mins by Western blot analysis; format: cell-based; procedure, shortened: as §6
Sequence of MAP kinase-interacting serine/threonine-protein kinase 2 (Homo sapiens) (Q9HBH9 whole entry, looked up, the tested form may be a part): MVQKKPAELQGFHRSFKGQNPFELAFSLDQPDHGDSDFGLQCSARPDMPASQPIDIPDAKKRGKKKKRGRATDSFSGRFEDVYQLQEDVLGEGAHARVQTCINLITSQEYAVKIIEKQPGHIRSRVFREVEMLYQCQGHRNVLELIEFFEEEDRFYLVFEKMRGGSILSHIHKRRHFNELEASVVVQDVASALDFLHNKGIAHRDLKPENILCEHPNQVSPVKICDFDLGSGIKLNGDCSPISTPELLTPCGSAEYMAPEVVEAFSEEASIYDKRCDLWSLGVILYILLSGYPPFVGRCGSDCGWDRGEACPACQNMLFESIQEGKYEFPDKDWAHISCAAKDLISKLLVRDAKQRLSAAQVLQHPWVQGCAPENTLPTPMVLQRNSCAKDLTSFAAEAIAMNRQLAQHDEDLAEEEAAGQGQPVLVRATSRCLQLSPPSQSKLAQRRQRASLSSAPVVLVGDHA

Sequence of MAP kinase-interacting serine/threonine-protein kinase 1 (Mus musculus) (O08605 whole entry, the tested form may be a part): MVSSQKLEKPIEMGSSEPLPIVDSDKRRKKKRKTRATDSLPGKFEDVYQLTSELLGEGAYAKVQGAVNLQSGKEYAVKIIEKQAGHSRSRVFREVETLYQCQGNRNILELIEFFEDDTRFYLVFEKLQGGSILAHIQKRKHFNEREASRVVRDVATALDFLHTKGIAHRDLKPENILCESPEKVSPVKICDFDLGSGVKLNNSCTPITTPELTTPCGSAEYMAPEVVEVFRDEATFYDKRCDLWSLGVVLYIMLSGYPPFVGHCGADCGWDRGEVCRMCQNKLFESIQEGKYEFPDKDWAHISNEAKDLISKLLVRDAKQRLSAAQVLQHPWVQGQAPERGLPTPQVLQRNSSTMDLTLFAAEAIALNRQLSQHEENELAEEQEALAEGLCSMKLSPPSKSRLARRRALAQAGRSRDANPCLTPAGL
Sequence of MAP kinase-interacting serine/threonine-protein kinase 2 (Mus musculus) (Q8CDB0 whole entry): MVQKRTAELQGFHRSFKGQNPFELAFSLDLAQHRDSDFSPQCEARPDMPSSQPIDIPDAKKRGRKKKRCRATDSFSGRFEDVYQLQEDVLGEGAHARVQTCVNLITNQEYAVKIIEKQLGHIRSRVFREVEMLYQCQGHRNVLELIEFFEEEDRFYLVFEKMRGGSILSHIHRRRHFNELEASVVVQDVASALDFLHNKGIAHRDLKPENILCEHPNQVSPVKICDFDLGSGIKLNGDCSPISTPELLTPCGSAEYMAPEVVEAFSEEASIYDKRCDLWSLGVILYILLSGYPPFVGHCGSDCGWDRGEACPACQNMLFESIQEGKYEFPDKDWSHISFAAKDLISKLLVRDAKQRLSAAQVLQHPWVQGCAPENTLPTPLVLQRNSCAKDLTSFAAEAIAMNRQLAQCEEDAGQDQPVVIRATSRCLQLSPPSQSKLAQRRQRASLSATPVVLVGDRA
Sequence of Mitogen-activated protein kinase 1 and 3 (ERK2 and ERK1) (Mus musculus) (P63085 whole entry, looked up): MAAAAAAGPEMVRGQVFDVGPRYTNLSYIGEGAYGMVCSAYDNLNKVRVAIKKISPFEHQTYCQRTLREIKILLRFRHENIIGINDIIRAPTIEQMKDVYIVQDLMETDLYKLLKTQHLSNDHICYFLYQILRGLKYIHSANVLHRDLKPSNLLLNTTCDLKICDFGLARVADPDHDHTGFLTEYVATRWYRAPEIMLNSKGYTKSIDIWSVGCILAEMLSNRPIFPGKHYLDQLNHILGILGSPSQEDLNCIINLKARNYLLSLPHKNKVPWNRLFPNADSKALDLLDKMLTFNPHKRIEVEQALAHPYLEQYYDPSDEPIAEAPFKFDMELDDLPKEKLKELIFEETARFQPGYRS
Sequence of Mitogen-activated protein kinase 1 and 3 (ERK2 and ERK1) (Mus musculus) (Q63844 whole entry, looked up): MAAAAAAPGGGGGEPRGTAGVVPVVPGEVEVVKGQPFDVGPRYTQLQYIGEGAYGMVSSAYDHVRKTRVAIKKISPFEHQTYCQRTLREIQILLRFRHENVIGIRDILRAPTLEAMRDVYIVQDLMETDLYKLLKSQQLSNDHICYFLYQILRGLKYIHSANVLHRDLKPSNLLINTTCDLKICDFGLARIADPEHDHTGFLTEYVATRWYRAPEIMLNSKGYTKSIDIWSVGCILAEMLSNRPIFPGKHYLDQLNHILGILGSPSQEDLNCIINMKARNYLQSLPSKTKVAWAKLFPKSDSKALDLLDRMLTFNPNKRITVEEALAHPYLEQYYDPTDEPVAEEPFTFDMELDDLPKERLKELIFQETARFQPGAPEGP
Sequence of MAP kinase-interacting serine/threonine-protein kinase 1 (Homo sapiens) (Q9BUB5 whole entry, looked up, the tested form may be a part): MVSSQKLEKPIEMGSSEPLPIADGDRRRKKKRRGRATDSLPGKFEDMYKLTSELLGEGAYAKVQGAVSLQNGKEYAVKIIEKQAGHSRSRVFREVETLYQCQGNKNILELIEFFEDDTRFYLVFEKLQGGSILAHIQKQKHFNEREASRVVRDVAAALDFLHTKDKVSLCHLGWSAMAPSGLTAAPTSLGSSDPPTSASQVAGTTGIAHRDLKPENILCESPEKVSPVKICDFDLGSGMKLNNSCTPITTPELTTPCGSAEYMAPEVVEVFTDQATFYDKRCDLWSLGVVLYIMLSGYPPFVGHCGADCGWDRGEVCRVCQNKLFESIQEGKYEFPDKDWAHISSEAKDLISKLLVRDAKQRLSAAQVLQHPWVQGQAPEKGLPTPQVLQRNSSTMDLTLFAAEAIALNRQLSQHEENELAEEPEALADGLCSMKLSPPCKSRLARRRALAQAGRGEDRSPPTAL

Cc1c(C(=O)NCCCN2CCCC2)sc2ncnc(Nc3ccc(F)cc3OC(C)C)c12
inhibition [1]: 100%
Activity [2]: Non-Toxic
inhibition [3]: 100%
inhibition [4]: 100%
inhibition [5]: inactive
inhibition [6]: 50%
Activity [7]: Non-Toxic
inhibition [8]: Active
inhibition [9]: inactive
inhibition [10]: inactive
MNK inhibition (active/not active) [11]: Active
inhibition [12]: Active
inhibition [13]: 50%
inhibition [14]: Active
Activity [15]: Non-Toxic
inhibition [16]: Active
inhibition [17]: Active
Activity [18]: Active
Activity [19]: Active
inhibition of eIF4E phosphorylation (active/not active) [20]: Active
inhibition [21]: Active
inhibition [22]: Active
